In one series the test system is non-cancer subjects. Put plainly: Study A2116: safety. The class given is in vivo, human. Conditions: single 400-mg dose. A digest of the protocol:
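Phase I, open-label, multicenter, parallel-group, two-part study. Single oral 400-mg dose in non-cancer subjects with varying renal impairment vs matched normal-function subjects. Part I enrolled normal function, severe RI and ESRD not on dialysis.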

The format of series [1] is in vivo, human. Conditions: for Increase in AUCinf compared with normal renal function / Increase in Cmax compared with normal renal function: single 400-mg dose; for Exposure of metabolite higher compared with normal renal function: single 400-mg dose of ribociclib.
The test system of series [2] is patients with advanced breast cancer. Put plainly: Patient subgroup safety analysis by renal function. Type of series: in vivo, human. The note with it: for AEs leading to discontinuations / Dose modifications owing to renal toxicity / Incidence of thrombocytopenia / On-treatment deaths / QT interval prolongation events: ribociclib group. In a few lines:
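Safety by renal function group in X2107, MONALEESA-2, MONALEESA-3 and MONALEESA-7 (NSAI only). Starting dose 600 mg, 3 weeks on/1 week off. Drug-related AEs were managed by reducing to 400 or 200 mg. Patients with severe RI were excluded from these studies.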

Series [3] shares this test system. Put plainly: Patient subgroup efficacy analysis. Type of series: in vivo, human. Conditions: for PFS HR (95% CI) RIB vs PBO: Cox proportional-hazards model stratified by study; for Median PFS (95% CI): Kaplan–Meier, local investigator's assessment. In a few lines:
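Pooled data: MONALEESA-2 (full analysis set), MONALEESA-3 (first-line patients) and MONALEESA-7 (NSAI only). Starting dose 600 mg, 3 weeks on/1 week off. Severe RI was excluded. PFS by local investigator assessment. Median PFS by Kaplan–Meier; hazard ratio from a Cox proportional-hazards model stratified by study.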

The next series has as its system plasma protein. Conditions: cited from earlier work.
The conditions of series [4]: cited from earlier work.
For series [5] the following is noted: cited from earlier work. The source holds these as a separate data set.
For series [6] the following is noted: cited from earlier work. The source holds these as a separate data set.
The conditions of series [7]: baseline eGFR as a continuous covariate; patients; cited from earlier work.
The conditions of series [8]: pharmacokinetic data; cited from earlier work.
For series [9] the following is noted: cited from earlier work. This is another data set of the same source.
A short description of series [10]: Subgroup analysis for letrozole PK by renal function. The note with it: X2107 and MONALEESA-7, no moderate RI available, data on file. The class given is in vivo, human.

Read-outs that look alike come from different tables or passages of the source.

Regarding `CN(C)C(=O)c1cc2cnc(Nc3ccc(N4CCNCC4)cn3)nc2n1C1CCCC1` [ribociclib], in the series with non-cancer subjects (all cohorts), the “Subjects with at least one AE” value is 31.6% and the “Subjects with treatment-related AEs” value is given as 15.8%. The “Changes from baseline in hematology, chemistry, vital signs, or electrocardiograms” value in the series on non-cancer subjects (any of the cohorts) is “No clinically meaningful changes from baseline”. Moreover, the “Ae0-144h Geo-mean (amount excreted into the urine from time 0 to 144 h)” value in series [1] (ESRD, N = 3, single oral dose of ribociclib at 400 mg, Part I and II) was 8.11 mg. Further, the “Renal clearance as share of the apparent clearance” value in series [1] (Study A2116) is given as “around 5%”. Moreover, in series [1] (mild RI), the “Increase in AUCinf compared with normal renal function” value (shortened to “Increase in AUCinf”) is 62% and the “Increase in Cmax compared with normal renal function” value (“Increase in Cmax” below) is recorded as 80%. In addition, in [1] (moderate RI), the “Increase in AUCinf” value was determined as 94% and the “Increase in Cmax” value is given as 79%. Besides, in [1] (severe RI), the “Increase in AUCinf” value is recorded as 167% and the “Increase in Cmax” value stood at 130%. Moreover, the “Median time to the first dose reduction” value in series [2] (across renal function cohorts, patients with dose reductions) was 12.0–12.9 weeks. Besides, in [2] (patients with ABC), the “AEs of torsade de pointes” value is given as “No AEs of torsade de pointes were reported”; the “Median time to first occurrence of QTcF value > 480 ms and an increase from baseline of >60 ms” value came out at 15 days. Moreover, in [2] (mild RI), the “AEs leading to discontinuations” value amounted to 16.0%, the “Dose modifications owing to renal toxicity” value (“Dose modifications owing” below) was 2.5%, the Incidence of thrombocytopenia is given as 11.0% and the On-treatment deaths came out at 1.3%. Further, the “QT interval prolongation events” value in series [2] (mild RI) came to 10.3%. Besides, in [2] (moderate RI), the “AEs leading to discontinuations” value came to 25.4%, the “Dose modifications owing” value was found to be 3.8%, the Incidence of thrombocytopenia amounted to 13.8% and the On-treatment deaths is 5.4%. Also, in [2] (moderate RI), the “QT interval prolongation events” value is on record as 10.0%. Moreover, the “AEs leading to discontinuations” value in series [2] (normal function) is recorded as 10.1%. In series [2] (normal renal function), the “Dose modifications owing” value stood at 0.7%, the Incidence of thrombocytopenia was found to be 7.0%, the On-treatment deaths was 1.4% and the “QT interval prolongation events” value is on record as 6.4%. For the same compound, in series [3] (mild renal impairment), the “PFS HR (95% CI) RIB vs PBO” value turned out to be 0.57 and the “Median PFS (95% CI)” value was determined as 24.8 months. For the same compound, in series [3] (moderate renal impairment), the “PFS HR (95% CI) RIB vs PBO” value stood at 0.64 and the “Median PFS (95% CI)” value turned out to be 22.2 months. In series [3] (normal renal function), the “PFS HR (95% CI) RIB vs PBO” value came out at 0.58 and the “Median PFS (95% CI)” value was determined as 23.8 months. Also, the Protein binding in the series with plasma protein is on record as 70%. The Mean effective half-life in series [4] (at 600 mg) was 33 to 54 h. For the same compound, the “Oral clearance in patients with cancer versus non-cancer subjects” value in [4] was “generally lower oral clearance”. Also, the “Dose proportionality of exposure” value in [4] (dose range of 50–1200 mg) is “slightly over-proportional increases in exposure”. Further, the “Time to maximum observed plasma drug concentration” value in [4] (previous PK analyses) is 1 to 5 h. Moreover, in series [5], the Intestinal excretion was roughly 8% and the Renal excretion result is reported as “around 7%”. Besides, the “Contribution of renal clearance, share of overall elimination routes” value in series [5] (human absorption, distribution, metabolism, and excretion study) is 7%. Also, the “Hepatic elimination, share of overall pathways” value in [5] (in humans) is 84%. In addition, the “Exposure compared with subjects with normal hepatic function” value in series [6] (mild hepatic impairment) was “similar”. In addition, in series [6] (moderate and severe HI), the “Increase in exposure compared with normal hepatic function” value was “approximately 30%”. In addition, the “Maximal increase in exposure” value in [6] (severe HI) is 1.3 fold. The “Effect of RI on PK in covariate analysis” value in [7] was “not affected by RI”. The “Drug–drug interactions with NSAIs (letrozole and anastrozole) or fulvestrant” value in series [8] is “no drug–drug interactions”.

With `CNC(=O)c1cc2cnc(Nc3ccc(N4CCNCC4)cn3)nc2n1C1CCCC1` [LEQ803], the “Exposure of metabolite higher compared with normal renal function” value in series [1] (mild RI) is listed as 32%; in [1] (moderate RI), 47%; in [1] (severe RI) it was 80%. Also, in series [9], the “Contribution to the pharmacological activity in vivo” value is listed as “no clinically relevant contribution to the pharmacological activity in vivo”.

As for `N#Cc1ccc(C(c2ccc(C#N)cc2)n2cncn2)cc1` [letrozole], the “PK between normal renal function and mild RI” value in [10] is listed as “comparable PK”.

The values above are taken from article PMC10042892 (Clinical Pharmacokinetics, 2023).
